Compounds with a hit are over-represented: about 4% of the library has one in this group of screens.
E-selectin induc: E-selectin induction in HUVECs, primary screen, imaging, HUVEC, immunofluorescence imaging, single point; normalized: neutral wells 0, TNF-alpha wells 100; activation, % at 7.58 µM; 260,000 compounds, 0.37% hits;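 active = mean E-selectin-positive cell signal at least 10% of the positive control, reached in at least 60% of replicates, without over 20% cell loss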
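System: HUVEC, human umbilical vein endothelial cells; quantity: 3,000 cells/well; buffer or medium: EGM-2 medium, gelatin-coated wells; dosing: single-point compound dose; detection: immunofluorescence imaging; evaluation: % PE-positive cells; benchmarks: TNF-alpha, DMSO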
SIRT5 block: SIRT5 desuccinylase inhibitors, primary screen, biochemical, fluorescence imaging, single point, set 5; NAD-dependent protein deacylase sirtuin-5, mitochondrial (Homo sapiens), Q9NXA8; Purified SirT5, succinyl-peptide AMC, trypsin-coupled fluorescence; inhibition, % at 15 µM; 330,000 compounds, 1.1% hits; AID 652115, 2013; in the data active = inhibition above about 15%
Target sequence (Q9NXA8 whole entry, looked up): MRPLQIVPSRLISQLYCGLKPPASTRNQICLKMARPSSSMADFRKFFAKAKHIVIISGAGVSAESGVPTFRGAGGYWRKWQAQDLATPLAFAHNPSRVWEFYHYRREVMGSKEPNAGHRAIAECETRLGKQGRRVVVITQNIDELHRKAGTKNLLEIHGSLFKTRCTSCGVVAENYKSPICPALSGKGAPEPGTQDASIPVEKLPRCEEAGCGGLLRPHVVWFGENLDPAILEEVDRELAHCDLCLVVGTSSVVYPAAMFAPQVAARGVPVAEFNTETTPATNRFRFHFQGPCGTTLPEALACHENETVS
Ecoli rRNA inh: reduced GFP signal of wild-type E. coli, primary screen, bacterial rRNA inhibitor project, GFP/RFP fluorescence, OD600, single point; GFP signal change (wild-type ribosome), % (test concentration not listed); AID 720706, 2013; E. coli WT GFP vs humanized-ribosome RFP mutants, 24 h; hits give low values; DMSO median 0, no signal -100; 350,000 compounds, 1.6% hits;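 active = significant combined selectivity score with lowered wild-type GFP, culture density cut under 30%, mutant RFP and density less affected; inactive = any of these conditions unmet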
Statin myotox sup: suppressors of statin myotoxicity in C2C12 myotubes, primary screen, cell-based, single point, plate reader; 330,000 compounds, 0.78% hits; C2C12 myotubes + simvastatin, ATP luminescence, 48 h; scaled: DMSO 0, geranylgeraniol control 100; rescue of ATP level, % at 7.49 µM;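 active = mean ATP rescue above about 67%, or every replicate alone reaching that limit, limit read from the data, passing the limit was not always enough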;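 also: myotubes were challenged with 10 µM simvastatin during compound exposure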
FN deposit inh: inhibitors of fibronectin matrix deposition, primary screen, AH1F cells, Alexa488-fibronectin fluorescence, plate reader; AID 743247, 2014; 350,000 compounds, 0.086% hits; inhibition, % at 12.6 µM; AH1F fibroblasts, overnight;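 active = mean inhibition across replicates of 30% or more, regardless of how many single replicates reach that level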;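 also: positive control wells lacked labelled fibronectin entirely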
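material = AH1F fibroblast monolayer depositing Alexa488-labelled fibronectin into matrix | amount = 10000 AH1F cells/well | buffer or medium = DMEM plus 2% serum, read in PBS | incubation = 1 h cell adhesion before compound, then overnight fibronectin incubation | detection = fluorescence at 485 nm excitation, 525 nm emission | evaluation = percent inhibition as loss of matrix-bound fibronectin fluorescence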
FGF22 binding: binders of human FGF22 protein, primary screen, FGF22 synaptogenesis inhibitor project, biophysical, thermal shift, single point; Fibroblast growth factor 22 (Homo sapiens), Q9HCT0; recombinant FGF22 thermal shift, SYPRO orange fluorescence; percent of sucrose octasulfate shift, DMSO zero; activity (Tm shift, normalised), % at 9.99 µM; 340,000 compounds, 1.5% hits; AID 651658, 2012;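 active = mean Tm shift, scaled 0 neutral to 100 positive control, at about 1.3% or above, every replicate too, limit read from the data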
Target sequence (Q9HCT0 whole entry, looked up): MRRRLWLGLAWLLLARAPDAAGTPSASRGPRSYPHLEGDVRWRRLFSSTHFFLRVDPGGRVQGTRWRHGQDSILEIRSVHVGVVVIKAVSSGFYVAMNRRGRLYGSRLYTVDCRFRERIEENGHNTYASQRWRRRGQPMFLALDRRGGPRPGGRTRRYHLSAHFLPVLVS
Active calls of the source: *; . = not tested or not shown; ! = a repeat was not active.

SMILES	E-selectin induc	SIRT5 block	Ecoli rRNA inh	Statin myotox sup	FN deposit inh	FGF22 binding
CN(C)c1ccc(/C=C(\C#N)c2ccccc2)cc1	.	.	.	-114	.	.
C[C@@H]1CN([C@@H](C)CO)C(=O)c2cc(NS(=O)(=O)c3ccccc3)ccc2O[C@@H]1CN(C)CC1CCCCC1	0	25*	4	41	.	0
CO[C@H]1CN(C)C(=O)c2ccc(NC(=O)Nc3ccc(Cl)c(Cl)c3)cc2OC[C@H](C)NC[C@H]1C	0	100*	-10	-26	16	0
C[C@H]1CN([C@@H](C)CO)C(=O)c2cc(-c3ccc(F)cc3)cnc2O[C@@H]1CN(C)CC1CCCC1	0	-2	11	8	5	0
CCCCCCCCSc1nnc2[nH]c(=O)cc(N)n12	-1	-1	-2	.	-2	43*
COc1cc(CNCc2ccccn2)ccc1OCc1cccc(Cl)c1	.	-15	-41*	-26	.	0
C[C@@H]1CCCCO[C@@H](CN(C)C(=O)Nc2ccc(F)cc2)[C@H](C)CN([C@H](C)CO)C(=O)c2cc(NS(=O)(=O)c3cn(C)cn3)ccc2O1	0	2	0	.	4	0
O=c1cc(-c2ccccc2)c2ccccc2[nH]1	.	.	.	-10	1	.
Cc1noc(C)c1S(=O)(=O)Nc1ccc2c(c1)C(=O)N([C@H](C)CO)C[C@@H](C)[C@H](CN(C)CC1CCCCC1)O2	0	-1	4	-2	.	0
O=[N+]([O-])c1ccccc1CN1CCN(c2ncccn2)CC1	.	4	-4	-1	-1	0
COc1ccc(S(=O)(=O)N(C)C[C@@H]2OCCCC[C@H](C)Oc3ccc(NC(=O)Nc4ccc5c(c4)OCO5)cc3C(=O)N([C@H](C)CO)C[C@H]2C)cc1	0	2	8	-6	.	0
COc1cc(CNCCCN2CCOCC2)cc(Cl)c1OCC(=O)NC(C)(C)C	0	-5	9	.	2	0
O=c1c2c([nH]c3ccccc13)CCCC2	.	.	.	98*	.	.
CC(=O)N1[C@H](CO)[C@@H](c2ccccc2)[C@H]1CNC(=O)CN1CCOCC1	2	-1	4	7	2	1
COc1ccc2c3c(n(C)c2c1)[C@H](CO)N(C(=O)Nc1ccc(F)cc1)CC31CCN(C(=O)Nc2ccc(F)cc2F)CC1	0	.	4	.	-25	.
CCN1CCN(Cc2ccc(C(=O)Nc3ccc(C)c(NCc4cnc(NC(=O)OC)cn4)c3)cc2C(F)(F)F)CC1	0	-2	-17*!	2	9	0
O=C1c2ccccc2/C(=C\c2ccc(Br)nc2)N1c1ccccc1	0	.	11	.	12	43*
O=C(C[C@H]1CC[C@@H](NC(=O)CCN2CCCCC2)[C@H](CO)O1)NCc1ccc(Cl)c(Cl)c1	0	-1	0	-11	11	0
O=C(O)c1c(C(=O)N2N=C3/C(=C/c4ccccc4)CCCC3C2c2ccccc2)cccc1[N+](=O)[O-] (stereo not given)	6	5	-12	.	-7	-1
Cc1cc(C)cc(Nc2nc3ccc(C)cc3n3cnnc23)c1	0	-5	5	11	-2	0
CCN(CC)S(=O)(=O)c1ccc(NC(=O)c2cccs2)cc1	.	1	-24	-37	-7	43*
Cc1ccc(S(=O)(=O)Nc2cccc3c2O[C@H](CN(C)C(=O)Nc2ccc4c(c2)OCO4)[C@H](C)CN([C@H](C)CO)C3=O)cc1	0	1	1	-17	.	0
Cn1c(=O)c2c(ncn2CC(=O)NCc2cccnc2)n(C)c1=O	.	.	.	106*	.	.
CN(C)Cc1c(-c2ccc(Cl)cc2)nc2ccc(Cl)cn12	.	1	7	.	4	43*
Cc1nc2ccc(NC(=O)NC(=O)c3c(Cl)cccc3Cl)cc2o1	64*	.	14	.	1	0
SMILES	E-selectin induc	SIRT5 block	Ecoli rRNA inh	Statin myotox sup	FN deposit inh	FGF22 binding
CCCOn1nnnc1-c1ccccc1	.	.	.	120*	.	.
Cc1ccc(S(=O)(=O)N(C)C[C@H]2OCCCC[C@H](C)Oc3ccc(NS(=O)(=O)c4ccccc4)cc3C(=O)N([C@@H](C)CO)C[C@H]2C)cc1	0	23*	0	48	-8	0
N#Cc1ccc(C(=O)N2CCN(S(=O)(=O)c3ccc(Br)s3)CC2)cc1	.	-1	2	.	6	44*
COc1ccc(C#Cc2ccc3c(c2)O[C@@H](CN(C)C(=O)Nc2cccc(OC)c2)[C@H](C)CN([C@@H](C)CO)S3(=O)=O)cc1	35*	16*!	20	-42	12	0
CCC(C)NC(=O)c1cn(-c2cccc(OC)c2)c(=O)c2ccccc12 (stereo not given)	1	-4	6	-2	0	0
CC(C)CC#Cc1ccc2c(c1)O[C@@H](CN(C)Cc1ccncc1)[C@@H](C)CN([C@H](C)CO)S2(=O)=O	1	7	-2	8	.	-1
CCCN(C)C[C@H]1OCCCC[C@@H](C)Oc2ccc(NS(=O)(=O)c3c(C)noc3C)cc2C(=O)N([C@@H](C)CO)C[C@H]1C	0	3	0	.	.	0
CCS(=O)(=O)N1CC(=O)N2[C@@H](CO)[C@H](c3ccc(-c4ccccc4C)cc3)[C@@H]2C1	.	.	-2	.	.	.
CC(C)(C)c1[nH]nc2c1C(c1ccsc1)C(C#N)=C(N)O2 (stereo not given)	2	2	-9	.	3	43*
COCCn1c(SCC(=O)N2CCCC2)nc2c(c1=O)SCC2	0	.	.	3	4	0
CCOc1ccc(C(C)=O)cc1CSc1nc(C)cc(C)n1	.	-2	-8	-12	-3	0
COc1cc(/C=C/c2cc(C(=O)O)c3ccccc3n2)ccc1OC(F)F	0	3	-26*	4	-3	0
O=C(O)/C=C/C(=O)NCCCc1ccccc1	2	-2	-12	.	-9	1
COC(=O)CNC(=O)COC(=O)/C=C/c1cccs1	.	1	15	5	-3	0
CSc1nc(N2CCOCC2)c2c3c(sc2n1)CCC3	.	.	.	98*	.	.

Screening results: PubChem, Broad Institute
